From ChEMBL document CHEMBL3739314, “Discovery of Nanomolar Dengue and West Nile Virus Protease Inhibitors Containing a 4-Benzyloxyphenylglycine Residue” (J Med Chem, 2015)
pEC50, pIC50: −log10 of the molar value. Calls of active or inactive are those of the source. No cut-off for these calls is given here.

Columns and labels:
West Nile virus [1] = experiment: Inhibition of West Nile virus NS2B-NS3 protease at 0 to 48 uM incubated for 1 hr by tryptophan quenching assay
dengue virus type 2 [2] = experiment: Inhibition of Dengue virus serotype-2 NS2B-NS3 protease at 0 to 48 uM incubated for 1 hr by tryptophan quenching assay
Trypsin (Homo sapiens) = Trypsin (Homo sapiens) (UniProt P07477+P07478+P35030); experiment: Inhibition of trypsin (unknown origin) using Boc-Val-Pro-Arg-AMC as substrate at 25 uM preincubated with protein for 15 mins followed by substrate addition by continuous fluorimetric assay relative to control
[3] = target: Prothrombin (Homo sapiens) (UniProt P00734); experiment: Inhibition of thrombin (unknown origin) using Boc-Val-Pro-Arg-AMC as substrate at 25 uM preincubated with protein for 15 mins followed by substrate addition measured for 10 mins by continuous fluorimetric assay relative to control
West Nile virus [4] = experiment: Inhibition of West Nile virus NS2B-NS3 protease using 2-Abz-Gly-Leu-Lys-Arg-Gly-Gly-[…]-Tyr-NH2 as substrate at 50 uM preincubated with protein for 15 mins followed by substrate addition measured for 15 mins by FRET assay
Outline: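 Linked WNV NS2B-NS3 protease (150 nM) was preincubated 15 min with inhibitor (50 μM final) in 50 mM Tris-HCl pH 9, 10% ethylene glycol, 0.0016% Brij 58. […] Percent inhibition was taken from the slope relative to the no-inhibitor control, in triplicate.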

[5] = Inhibition of West Nile virus NS2B-NS3 protease using 2-Abz-Gly-Leu-Lys-Arg-Gly-Gly-[…]-Tyr-NH2 as substrate preincubated with protein for 15 mins followed by substrate addition measured for 15 mins by FRET assay
Outline: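 WNV NS2B-NS3 linked construct at 75 nM (40 nM in one case) in pH 9 Tris buffer, preincubated 15 min with eight inhibitor concentrations (ranges 0–1 up to 0–50 μM). Substrate was 50 μM, with FRET readout over 15 min. IC50 was fitted from triplicates.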

[6] = Inhibition of Dengue virus serotype-2 NS2B-NS3 protease using 2-Abz-Nle-Lys-Arg-Arg-Ser-(3-NO2)-Tyr-NH2 as substrate preincubated with protein for 15 mins followed by substrate addition measured for 15 mins by FRET assay; set-up: species or system dengue virus type 2
Outline: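 DENV-2 NS2B-NS3 linked construct at 30 nM (15 nM in some cases), same pH 9 Tris buffer, 15 min preincubation and FRET read-out. Eight inhibitor concentrations spanned 0–1, 0–2, 0–6 or 0–50 μM, with substrate at 50 μM. IC50 was fitted from triplicates.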

dengue virus type 2 [7] = experiment: Potency index, ratio of EC50 for relative to Bz-Lys-Arg-Phg-NH2 to EC50 for test compound for antiviral activity against Dengue virus serotype-2 infected in African green monkey Vero cells after 7 days by virus yield reduction assay; type: functional
Outline: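 Huh-7 cells (10^4/well) in DMEM + 10% FBS, held overnight at 37 °C, then infected with DENV-2 (MOI 1) with nontoxic compound concentrations. Each concentration in triplicate, 48 h at 37 °C, then supernatants pooled. Titres by plaque assay on Vero E6 (10^-1 to 10^-6 dilutions, 1 h adsorption, 7 days, formaldehyde fix, crystal violet, plaque count). EC50 from nonlinear dose-response fit; reference inhibitor also assayed.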

dengue virus type 2 [8] = experiment: Antiviral activity against Dengue virus serotype-2 infected in African green monkey Vero cells after 7 days by virus yield reduction assay; type: functional, organism-based
West Nile virus [9] = experiment: Antiviral activity against West Nile virus infected in human HuH7 cells after 3 days by virus yield reduction assay; type: functional, organism-based; conditions: Huh-7, 72 h
[10] = Cytotoxicity against human HuH7 cells infected with Dengue virus serotype-2 assessed as cell viability after 48 hrs by Cell-Titer-Glo luminescent viability assay; type: cell-based, Huh-7
Outline: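 Huh-7 cells (10^4/well) were seeded in DMEM + 10% FBS overnight, then infected with WT DENV-2 (MOI 1) in the presence of compound, triplicate per concentration. After 48 h at 37 °C, medium was replaced with fresh DMEM and viability was read by CellTiter-Glo luminescence. CC50 was determined.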

[11] = Cytotoxicity against human HuH7 cells infected with West Nile virus assessed as cell viability after 48 hrs by Cell-Titer-Glo luminescent viability assay; type: cell-based, Huh-7
Outline: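 Huh-7 cells (10^4/well, DMEM + 10% FBS, overnight) were infected with WT WNV (MOI 0.1) alongside compound, each concentration in triplicate. After 48 h at 37 °C, fresh DMEM was added and viability was measured by CellTiter-Glo luminescence. CC50 was determined.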

[12] = Permeability of compound after 5 hrs by PAMPA; type: ADME; conditions: read-out: permeability
Outline: (§1)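 Precoated PAMPA plates were equilibrated 1 h at room temperature. Donor wells received 200 μM compound in PBS, in triplicate, and acceptor wells received PBS. After 5 h at room temperature, donor and acceptor concentrations were quantified by RP-HPLC UV at 254 nm against six-point calibration curves (10–200 μM). Pe and mass retention were calculated by literature formulas.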

[13] = Retention time of compound by RP-HPLC analysis; type: physicochemical
[14] = Permeability of compound assessed as compound mass retention after 5 hrs by PAMPA; type: ADME; outline: as §1
[15] = Half life in Sprague-Dawley rat liver microsomes incubated for 30 mins by UV-HPLC method; type: ADME
Outline: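 Pooled male rat liver microsomes (0.2 mg/mL protein) with NADPH (10 mM) in DPBS were preincubated 15 min at 37 °C. Compound (100 μM) was added and incubated at 37 °C; aliquots were taken at 0, 2, 5, 10, 20 and 30 min. Samples were quenched with equal-volume acetonitrile, chilled and centrifuged, and parent remaining was quantified by RP-HPLC UV against reference peak areas. Testosterone served as positive control.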

West Nile virus [16] = experiment: Potency index, ratio of EC50 for relative to Bz-Lys-Arg-Phg-NH2 to EC50 for test compound for antiviral activity against West Nile virus infected in human HuH7 cells after 3 days by virus yield reduction assay; type: functional, Huh-7
Outline: (§2)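 Huh-7 cells (10^4/well) in DMEM + 10% FBS, overnight at 37 °C, then infected with WNV (MOI 0.1) plus compound, triplicate, 48 h. Pooled supernatant plaque-titrated on Vero E6 (10^-2 to 10^-7, 3 days, crystal violet), giving EC50 by nonlinear fit. Viability of the same infected cells by CellTiter-Glo luminescence gave CC50. Reference inhibitor also assayed.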

[17] = Selectivity index, ratio of CC50 for African green monkey Vero cells to EC50 for Dengue virus serotype-2 infected in African green monkey Vero cells; type: toxicity, cell-based; conditions: read-out: Ratio CC50/EC50
[18] = Selectivity index, ratio of CC50 for human HuH7 cells to EC50 for West Nile virus infected in human HuH7 cells; type: toxicity, cell-based, Huh-7; conditions: read-out: Ratio CC50/EC50; outline: as §2

inhibition (West Nile virus [1]): Active | inhibition (dengue virus type 2 [2]): Active | inhibition (Trypsin (Homo sapiens)): inactive | inhibition [3]: inactive | inhibition (West Nile virus [4]): 100% | pIC50 [5]: 6.25 | pIC50 [6]: 6.75 | pEC50 (dengue virus type 2 [8]): 5.47 | pEC50 (West Nile virus [9]): 4.81 | Papp at 5 h [12]: 0.65 ×10⁻⁶ cm/s | Retention_time [13]: 3.28 min | permeability [14]: 1.15% | half-life [15]: 175 min
Compound: COc1cccc(COc2ccc([C@@H](NC(=O)[C@H](CCCCN)NC(=O)[C@H](CCCNC(=N)N)NC(=O)c3ccc(-c4cccs4)s3)C(N)=O)cc2)c1
Ratio EC50 (dengue virus type 2 [7]): 25 | CC50 at 48 h [10]: > 100 µM | CC50 at 48 h [11]: > 100 µM | Ratio EC50 (West Nile virus [16]): 7 | selectivity ratio [17]: > 25 | selectivity ratio [18]: > 7
